Laboratory results as given in ChEMBL document CHEMBL1151692, “Substituted hippurates and hippurate analogs as substrates and inhibitors of peptidylglycine alpha-hydroxylating monooxygenase (PHM)” (Bioorg Med Chem, 2008).
Where a SMILES comes first, the peptide text is derived from it. [ ]: non-standard residue; d: D form. The star is where a group is joined. Dansyl = CN(C)c1cccc2c(S(=O)(=O)*)cccc12; pGlu = O=C1CC[C@@H](C(=O)O)N1; Boc = CC(C)(C)OC(=O)*; Bz = O=C(c1ccccc1)*; ClAc = O=C(CCl)*

What was measured:
[1] = biological target: T1, Peptidylglycine alpha-amidating monooxygenase (Rattus norvegicus) (UniProt P14925); experiment: Activity of rat recombinant peptidylglycine alpha-amidating monooxygenase assessed as stimulation of oxygen consumption
T1 sequence (whole entry): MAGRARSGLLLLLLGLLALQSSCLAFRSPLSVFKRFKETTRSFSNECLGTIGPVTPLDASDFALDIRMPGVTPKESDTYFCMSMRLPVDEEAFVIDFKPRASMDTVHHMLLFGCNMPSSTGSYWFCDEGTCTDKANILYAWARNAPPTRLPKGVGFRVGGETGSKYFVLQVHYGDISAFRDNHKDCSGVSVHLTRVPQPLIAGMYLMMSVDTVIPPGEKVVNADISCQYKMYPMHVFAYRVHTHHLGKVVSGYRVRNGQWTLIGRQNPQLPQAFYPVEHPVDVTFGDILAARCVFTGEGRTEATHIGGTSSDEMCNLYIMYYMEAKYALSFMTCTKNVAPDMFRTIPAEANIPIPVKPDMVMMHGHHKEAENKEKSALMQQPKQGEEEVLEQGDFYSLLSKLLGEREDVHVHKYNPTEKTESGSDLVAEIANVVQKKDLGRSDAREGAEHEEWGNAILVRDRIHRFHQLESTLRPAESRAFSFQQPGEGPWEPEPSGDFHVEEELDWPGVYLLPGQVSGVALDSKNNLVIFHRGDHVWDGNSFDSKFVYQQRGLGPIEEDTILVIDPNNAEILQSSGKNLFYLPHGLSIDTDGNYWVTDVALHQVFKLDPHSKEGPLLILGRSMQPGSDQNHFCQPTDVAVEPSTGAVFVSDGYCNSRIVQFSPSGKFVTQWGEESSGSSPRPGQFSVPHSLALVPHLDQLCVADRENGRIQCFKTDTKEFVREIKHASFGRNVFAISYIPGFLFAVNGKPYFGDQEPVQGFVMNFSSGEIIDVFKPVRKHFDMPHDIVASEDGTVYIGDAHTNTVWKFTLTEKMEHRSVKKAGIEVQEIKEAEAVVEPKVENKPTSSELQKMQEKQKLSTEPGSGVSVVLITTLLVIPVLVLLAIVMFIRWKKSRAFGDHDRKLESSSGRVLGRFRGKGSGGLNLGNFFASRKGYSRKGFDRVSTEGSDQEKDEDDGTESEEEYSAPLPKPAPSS

[2] = biological target: T1, Peptidylglycine alpha-amidating monooxygenase (Rattus norvegicus); experiment: Ratio of Vm(app) to Km(app) for rat recombinant peptidylglycine alpha-amidating monooxygenase relative to hippuric acid
Method in brief: (§1)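 Recombinant rat type A medullary thyroid carcinoma PAM (bifunctional), 15–50 μg, in 100 mM MES/NaOH pH 6.0, 30 mM NaCl, 1% ethanol, 0.001% Triton X-100, 10 μg/mL catalase, 1.0 μM Cu(NO3)2, 5.0 mM ascorbate, ~200 μM O2, 37 °C. Substrate generally 0.3–5.0 KM,app. Initial O2 consumption rates read by oxygen monitor and fit to Michaelis–Menten.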

[3] = biological target: T1, Peptidylglycine alpha-amidating monooxygenase (Rattus norvegicus); experiment: Ratio of Vm(app) to Km(app) for rat recombinant peptidylglycine alpha-amidating monooxygenase; method in brief: as §1

SMILES	Vmax(app) [1] [s⁻¹]	Activity [2]	Ratio [3]
O=C(O)CNC(=O)OCc1ccccc1	8.6	2.4	1.5 ×10⁴ /M/s
O=C(O)CNC(=O)c1ccc(O)cc1	5.8	0.6	3.5 ×10³ /M/s
O=C(O)CNC(=O)CCCCCCCc1ccccc1	8	12	7.6 ×10⁴ /M/s
Cc1ccc(C(=O)NCC(=O)O)cc1	5.7	0.5	3.2 ×10³ /M/s
CC(C)CCC(=O)NCC(=O)O	6.6	3.7	2.3 ×10⁴ /M/s
O=C(O)CNC(=O)CCc1ccccc1	9.9	1.8	1.1 ×10⁴ /M/s
O=C(O)CNC(=O)c1cccc(Cl)c1	7.8	0.6	3.6 ×10³ /M/s
O=C(O)CNC(=O)C1CC1c1ccccc1 (centres undefined)	10	1.8	1.1 ×10⁴ /M/s
CC(C)[C@H](NC(=O)[C@H](Cc1ccc(O)cc1)NS(=O)(=O)c1cccc2c(N(C)C)cccc12)C(=O)N[C@H](C)C(=O)O (Dansyl-Tyr-Val-[dA]-OH)	0.91		3 ×10⁴ /M/s
CCc1ccc(C(=O)NCC(=O)O)cc1	3.6	0.5	3.1 ×10³ /M/s
O=C(O)CNC(=O)c1ccco1	7.5	0.5	2.8 ×10³ /M/s
Nc1ccccc1C(=O)NCC(=O)O	4.2	0.5	2.9 ×10³ /M/s
O=C(O)CNC(=O)CCCCCc1ccccc1	11	32	2 ×10⁵ /M/s
O=C(O)CNC(=O)CCCCc1ccccc1	12	12	7.6 ×10⁴ /M/s
CC(C)(C)OC(=O)NCC(=O)O	6.3	0.3	1.7 ×10³ /M/s
O=C(O)CNC(=O)CNC(=O)c1ccccc1 (Bz-Gly-Gly-OH)	12	26	1.6 ×10⁵ /M/s
O=C(O)CNC(=O)CCCc1ccccc1	11	11	7 ×10⁴ /M/s
O=C(O)CNC(=O)[C@@H]1CCC(=O)N1 ([pGlu]-Gly-OH)	9.3	4.8	3 ×10⁴ /M/s
O=C(O)CNC(=O)CNC(=O)CNC(=O)c1ccccc1 (Bz-Gly-Gly-Gly-OH)	8.8	4.7	2.9 ×10⁴ /M/s
O=C(O)CNC(=O)c1ccc(Cl)cc1	4.1	1.1	6.6 ×10³ /M/s
O=C(O)CNC(=O)SCc1ccccc1	0.69	1.9	1.2 ×10⁴ /M/s
O=C(O)CNC(=O)c1cccnc1		0.7	
COc1ccc(C(=O)NCC(=O)O)cc1	5.3	1	6.4 ×10³ /M/s
O=C(O)CNC(=O)c1ccc(Br)cc1	2.5	0.8	4.9 ×10³ /M/s

SMILES	Vmax(app) [1] [s⁻¹]	Activity [2]	Ratio [3]
O=C(O)CNC(=O)CNC(=O)c1ccc([N+](=O)[O-])cc1	8.7	12	7.6 ×10⁴ /M/s
O=C(O)CNC(=O)c1ccc(C(F)(F)F)cc1	2.8	0.6	3.6 ×10³ /M/s
O=C(O)CNC(=S)CCc1ccccc1	1.6	6.8	4.2 ×10⁴ /M/s
CC(Cc1ccccc1)C(=O)NCC(=O)O (centres undefined)	18	0.69	4.3 ×10³ /M/s
O=C(O)CNC(=O)c1ccc([N+](=O)[O-])cc1	4.2	1.4	8.9 ×10³ /M/s
O=C(O)CNC(=O)c1c(F)cccc1F	4.3	0.04	2.3 ×10² /M/s
CC(C)SCC(=O)NCC(=O)O	1.8	1.3	8.2 ×10³ /M/s
O=C(O)CNC(=S)Cc1ccccc1	2.4	16	1 ×10⁵ /M/s
CC(C)(C)OC(=O)NCC(=O)NCC(=O)O (Boc-Gly-Gly-OH)	7.5	4	2.5 ×10⁴ /M/s
Cc1cccc(C(=O)NCC(=O)O)c1	6.4	0.8	4.7 ×10³ /M/s
O=C(O)CNC(=O)/C=C/c1ccco1	3.4	0.45	2.8 ×10³ /M/s
O=C(O)CNC(=O)/C=C/c1ccccc1	8.4	5.8	3.6 ×10⁴ /M/s
O=C(O)CNC(=O)c1cccs1	9.3	1	6 ×10³ /M/s
Cc1ccccc1C(=O)NCC(=O)O	7.9	0.3	1.8 ×10³ /M/s
CCCc1ccc(C(=O)NCC(=O)O)cc1	5.1	0.7	4.2 ×10³ /M/s
O=C(O)CNC(=O)c1ccccc1I	3.1	0.1	9.1 ×10² /M/s
O=C(O)CNC(=O)c1ccccc1O	4.9	1.1	7.1 ×10³ /M/s
C[C@@H](NC(=O)c1ccccc1)C(=O)O	0.27		3.2 M⁻¹ s⁻¹
CC(=O)NCC(=O)O		0.1	
Nc1ccc(C(=O)NCC(=O)O)cc1	5.6	0.4	2.2 ×10³ /M/s
O=C(O)CNC(=O)Nc1ccccc1	9.7	4.4	2.7 ×10⁴ /M/s
O=C(O)CNC(=O)CNC(=O)CCl (ClAc-Gly-Gly-OH)	8.9	3.3	2.1 ×10⁴ /M/s
CC(=O)N[C@H](C)C(=O)O	1.3		0.95 M⁻¹ s⁻¹
